Assay [1] is described as follows: Cytotoxicity against human GM00637 cells assessed as reduction in mean cell viability after 72 hrs by MTT assay. The class given is cell-based. The following applies: GM00637, 72 h. The essentials:
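SV40-transformed normal skin fibroblasts (GM00637) in MEM Eagle–Earle BSS with 15% heat-inactivated FBS, 2 mM L-glutamine, 2× amino acids and vitamins. Seeded at 10,000 cells/well and left 24 h to adhere. Ethanol-delivered compound (1% final) for 72 h at 37 °C, 5% CO₂. MTT formazan in DMSO read at 550/690 nm. Viability relative to vehicle; IC₅₀ by nonlinear regression.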

In assay [2] the test system is HeLa. The assay is described as follows: Cytotoxicity against human HeLa cells assessed as reduction in mean cell viability after 72 hrs by MTT assay. It is filed as functional, cell-based. The essentials:
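HeLa-CCL-2 cells in DMEM with 10% heat-inactivated FBS, 2 mM L-glutamine and nonessential amino acids. Plated at 1000 cells/well with 24 h adherence. Treated in ethanol (1% final) for 72 h at 37 °C under 5% CO₂, with ethanol controls. Absorbance of DMSO-dissolved formazan at 550 nm, 690 nm reference. IC₅₀ by nonlinear regression of percent viability.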

Assay [3] deals with DU-145. Description: Cytotoxicity against human DU145 cells assessed as reduction in mean cell viability after 72 hrs by MTT assay. As to conditions: DU-145, 72 h. It is filed as functional, cell-based. The essentials:
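DU-145 prostate cells in RPMI-1640 with 10% heat-inactivated FBS, penicillin–streptomycin and 2 mM L-glutamine. Seeded at 2000 cells/well and left 24 h to adhere. Compound added in ethanol (1% final) for 72 h at 37 °C, 5% CO₂, with ethanol-only controls. Formazan dissolved in DMSO and read at 550 nm (690 nm reference). IC₅₀ derived by nonlinear regression of viability versus vehicle.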
A general note: Formazan colour is commonly taken as a measure of viable cells.

On to `CCCCn1cnc2c1C(=O)c1ncn(CCCC)c1C2=O`, for which the half-inhibitory concentration (IC50) in assay [1] amounted to 1050 nM; in assay [2], 440 nM; in assay [3], 1340 nM.

What is called IC50 is the concentration that inhibits the measured activity by half.

(Values after ChEMBL document CHEMBL2021842, “COMPARE analysis of the toxicity of an iminoquinone derivative of the imidazo[5,4-f]benzimidazoles with NAD(P)H:quinone oxidoreductase 1 (NQO1) activity and computational docking of quinones as NQO1 substrates” (Bioorg Med Chem, 2012).)
